The values that follow come from PMC4291750 (Journal of the American Chemical Society, 2014).

For data set [1], the system named is PSMA-coated beads phagocytosed by IFN-γ-primed U937 cells. Description: Bead phagocytosis assay. Format: cell-based. In short, it runs like this:
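Effectors were U937 cells primed 72 h with IFN-γ (final 2 ng/mL, medium changed daily) and stained with DiD (final 1.9 μM, 30 min, 37 °C). Targets were 6 μm fluorescent streptavidin beads loaded with avi-tagged PSMA. 4×10^4 beads and 10^5 effectors (E:T 2.5:1) in phenol-free RPMI/10% low-IgG FBS, ±test compound ±competitor (PSMA ligand or anti-FcγRI antibody). Spun 200 rcf 2 min, 37 °C 1 h, stopped on ice, flow cytometry. % targets phagocytosed minus no-compound background; mean of ≥duplicates ±SD.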

In data set [2] the test system is PSMA-expressing RM1.PGLS cells phagocytosed by IFN-γ-primed U937 cells. Description: Cell phagocytosis assay. Format: cell-based, murine. In short, it runs like this:
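RM1.PGLS targets were stained adherent with DiO (final 1.9 μM), detached with 0.5 mM EDTA/EGTA and checked by trypan blue. 1.25×10^4 targets and 10^5 IFN-γ-primed, DiD-stained U937 (E:T 8:1; range 2:1–20:1 also tested) in Assay Media, ±test compound ±inhibitors. Spun 200 rcf 2 min, 1 h at 37 °C, then flow cytometry. % targets phagocytosed minus background. Imaging-cytometry counterpart: formaldehyde-fixed, CD14/CD11b-APC plus Hoechst, events scored as cup or engulfment. Dunnett ANOVA versus no compound.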

The next data set has as its system RM1-hPSMA cells. Description: Compound cytotoxicity assay. Format: cell-based, murine. The following applies: cell index over 24 hours, vs 1% DMSO. In outline:
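12 500 RM1-hPSMA cells per well were plated 36 h beforehand in DMEM (4.5 g/L glucose, 10% FBS, pen/strep, 2 mM glutamine, 1 mM pyruvate). Impedance cell index was recorded at 37 °C, 5% CO2, with cell-free medium as background. At time 0 medium was replaced with test compound at various concentrations, 1% DMSO vehicle or 3% Triton. Readings every 2 min for 3 h, then every 10 min for 21 h.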

The subject of data set [3] is IFN-γ-primed U937 cells with PSMA-coated beads. Description: ROS production. Format: cell-based. In short, it runs like this: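 U937 cells primed 72 h with IFN-γ (final 2 ng/mL, daily medium change). 3×10^5 cells/mL in phenol-free RPMI/10% low-IgG FBS mixed with test compound, with or without 10^5 PSMA-coated beads/mL. 2.5 mM lucigenin solution added (stock). Plate spun 200 rcf 2 min. Chemiluminescence read every 2 min for 60–90 min; peak luminescence taken. Mean of ≥duplicates ±SD.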

Data set [4] relates to isogenic PSMA-negative RM1 tumor line. Description: Cell phagocytosis assay, PSMA-negative control. The following applies: U937 effector cells. Format: cell-based, murine.

Each structure is given as a SMILES string.

Regarding `O=C(O)CCC(CP(=O)(O)O)C(=O)O` (stereo not drawn) [2-PMPA], the “effect of competitor on SyAM-P3-induced bead phagocytosis” value in data set [1] (50 nM SyAM-P3) is given as “suppressed in a concentration-dependent manner”. In addition, the “effect of competitor on SyAM-P1-induced bead phagocytosis” value in data set [1] (SyAM-P1-induced effector responses) is on record as “abrogated”. Also, the “effect of competitor on SyAM-P3-induced cell phagocytosis” value in data set [2] (RM1.PGLS targets) is recorded as “suppressed”.

On to `CC(=O)N[C@H](C(=O)N[C@@H](CC(N)=O)C(=O)N[C@@H](CO)C(=O)N[C@H]1CSSC[C@@H](C(=O)NCC(=O)N[C@@H](CC(=O)O)C(=O)N[C@@H](CC(=O)O)C(=O)N[C@@H](CCCCNC(=O)CCCC(=O)NCCOCCOCCOCC(=O)NCCCC[C@H](NC(=O)COCCOCCOCCNC(=O)CCCC(=O)NCCCC[C@H](NC(=O)[C@H](CC(=O)O)NC(=O)[C@H](CC(=O)O)NC(=O)CNC(=O)[C@@H]2CSSC[C@H](NC(=O)[C@H](CO)NC(=O)[C@H](CC(N)=O)NC(=O)[C@@H](NC(C)=O)C(C)C)C(=O)N[C@@H](CC(C)C)C(=O)N[C@@H](CC(C)C)C(=O)N[C@@H](CC(C)C)C(=O)N3CCC[C@H]3C(=O)N[C@@H](CC(N)=O)C(=O)N[C@@H](CC(C)C)C(=O)N[C@@H](CC(C)C)C(=O)NCC(=O)N2)C(=O)N[C@@H](CCCCNC(=O)CCCC[C@@H]2SC[C@@H]3NC(=O)N[C@@H]32)C(N)=O)C(=O)NCc2cn(-c3cc(C(=O)NCCCCCC(=O)NCCCCCC(=O)NCCCCCC(=O)NCCCCCC(=O)NCCCCCC(=O)NCCCCCC(=O)NCc4cn(CCCC[C@H](NC(=O)N[C@@H](CCC(=O)O)C(=O)O)C(=O)O)nn4)cc(C(=O)NCCCCCC(=O)NCCCCCC(=O)NCCCCCC(=O)NCCCCCC(=O)NCCCCCC(=O)NCCCCCC(=O)NCc4cn(CCCC[C@H](NC(=O)N[C@@H](CCC(=O)O)C(=O)O)C(=O)O)nn4)c3)nn2)C(=O)N[C@@H](CCCCNC(=O)CCCC[C@@H]2SC[C@@H]3NC(=O)N[C@@H]32)C(N)=O)NC(=O)CNC(=O)[C@H](CC(C)C)NC(=O)[C@H](CC(C)C)NC(=O)[C@H](CC(N)=O)NC(=O)[C@@H]2CCCN2C(=O)[C@H](CC(C)C)NC(=O)[C@H](CC(C)C)NC(=O)[C@H](CC(C)C)NC1=O)C(C)C` [SyAM-P3], for which, in data set [1] (primed U937 effector cells), the “phagocytosis of PSMA-coated beads, comparison between SyAMs” value is “both more potent and more efficacious than earlier-generation molecules”. Further, the “cytotoxicity in the absence of effector cells” value in the data set on RM1-hPSMA cells is on record as “non-cytotoxic”. Besides, the “ROS production in the absence of target beads” value in data set [3] (no PSMA-labeled beads) is reported as “required the presence of PSMA-labeled beads”. Moreover, the superoxide burst response entry in data set [3] (with PSMA-coated beads, lucigenin chemiluminescence) was “both more potent and more efficacious than earlier-generation molecules”. In addition, the “phagocytosis of PSMA-negative RM1 cells” value in data set [4] is given as “only minimal levels of phagocytosis”. Moreover, the “phagocytosis of PSMA-expressing RM1.PGLS cells” value in data set [2] (U937 effector cells) was “significant levels of target cell phagocytosis”.
